These results are taken from ChEMBL document CHEMBL1138793, “A three-dimensional in silico pharmacophore model for inhibition of Plasmodium falciparum cyclin-dependent kinases and discovery of different classes of novel Pfmrk specific inhibitors” (J Med Chem, 2004).

Values joined by “and” are separate entries in the source; they are usually repeats but may differ in a detail not shown here. Equal values may be shown once.

The target in the assay is T1, Protein kinase Pfmrk (Plasmodium falciparum, UniProt P90584).
T1 sequence (P90584 whole entry): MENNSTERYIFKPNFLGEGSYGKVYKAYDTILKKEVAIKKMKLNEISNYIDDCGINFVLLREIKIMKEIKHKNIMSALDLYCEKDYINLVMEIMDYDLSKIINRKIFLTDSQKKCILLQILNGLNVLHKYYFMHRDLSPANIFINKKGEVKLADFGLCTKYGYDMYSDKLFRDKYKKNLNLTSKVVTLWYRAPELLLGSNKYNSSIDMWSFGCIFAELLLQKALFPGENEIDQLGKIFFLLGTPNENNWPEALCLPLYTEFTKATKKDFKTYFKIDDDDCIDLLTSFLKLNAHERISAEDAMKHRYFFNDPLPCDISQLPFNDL
Kind of assay: Inhibition of Plasmodium falciparum cyclin-dependent kinase. The method in brief:
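Recombinant 6xHIS-tagged Plasmodial CDK (3.0 μg) expressed in E. coli, assayed with 2.0 μg GST-tagged cyclin Pfcyc-1 and 5.0 μg RNA polymerase II CTD substrate in 40 mM Hepes pH 7.5, 30 mM MnCl₂, 2.0 mM DTT. Enzyme and compound preincubated 5 min at 30 °C. Reaction started with [γ-32P]ATP plus 12.5 μM ATP, run 35 min at 30 °C. Filter plate washed with phosphoric acid, counted by scintillation. Triplicates; IC50 from concentration range.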
What is called IC50 is the point on the concentration scale where inhibition reaches its midpoint. On to `CCOC(=O)c1cc([N+](=O)[O-])ccc1Cl`, for which the IC50 was found to be 87 µM. That is a double-digit micromolar value.
With `NNC(Cc1c[nH]c2ccccc12)C(=O)O` (stereo unspecified) the figure was 182 µM; with `CC1NN=C(c2ccccc2)C1[N+](=O)[O-]` (stereo unspecified), 394 µM; with `O=C(/C=C/c1ccccn1)c1ccc([N+](=O)[O-])cc1`, 18 µM.
In turn, `O=C1Nc2ccc([N+](=O)[O-])cc2/C1=C/c1ccccc1O` registered an IC50 of 35 µM.
`O=C1c2cc(F)ccc2-n2c1nc1ncccc1c2=O` gave an IC50 of 4.7 µM.
For `Cc1cc(Cl)ccc1NC(=O)c1cccc([N+](=O)[O-])c1` the value was 69 µM; for `O=C(/C=C/c1ccccc1)c1cccc([N+](=O)[O-])c1`, 10 µM.
With `CC(=O)Nc1ccc(C(=O)/C=C/c2ccccc2)cc1` the figure was 17 µM; with `O=C(Cl)c1c2c(nc3c(Cl)cc(Cl)cc13)-c1ccc(Cl)cc1CC2`, 25 µM.
With `CN1C(=O)/C(=C\C(=O)c2ccc(Br)cc2)c2ccccc21` the figure was 29 µM.
Take `O=C1NC(=O)/C(=C2/C(=O)Nc3ccc(F)cc32)S1`: it took 30 µM to reach half-maximal inhibition (IC50).
In turn, `COc1ccc(-c2nnc(N(CCO)CCO)o2)cc1` registered an IC50 of 35.8 µM.
For `CCOC(=O)/C(=C\c1ccccn1)C(=O)c1ccc([N+](=O)[O-])cc1` the value was 61 µM; for `O=C1Nc2ccccc2/C1=C/C(=O)c1ccccc1`, 4 µM; for `O=C1Nc2ccccc2/C1=C\c1ccc(C(F)(F)F)cc1`, 138 µM.
For `O=C1c2ccc(Cl)cc2-n2c1nc1ncccc1c2=O` the value was 3.5 µM.
As to `COc1ccc2c(c1)/C(=C1\SC(=S)NC1=O)C(=O)N2`, 17.1 µM corresponded to half-maximal inhibition (IC50). This IC50 is about 4.9-fold higher than that of the compound before.
For `O=S(=O)(O)c1cc(O)c(/N=N/c2ccc(O)cc2O)c2ccccc12` the value was 11 µM; for `O=[N+]([O-])c1cc(S(=O)(=O)Nc2ccc(C(F)(F)F)cc2)sc1Cl`, 2.5 µM; for `N#C/C(=C1\OC(=O)N(c2ccc(Cl)cc2)C1=O)c1ccc(Cl)cc1`, 14 µM.
In the case of `O=C(CCl)Nc1nc2c(Cl)cccc2s1`, the IC50 was 38 µM and 38.3 µM.
With `NC(=S)NC1(c2ccccc2)OC(=O)c2ccccc21` (stereo unspecified) the figure was 70 µM.
For `O=C1c2cc([N+](=O)[O-])ccc2-n2c1nc1ncccc1c2=O` the value was 0.13 µM.
Turning to `Cc1ccc(C(=O)/C=C2\C(=O)Nc3ccc(Br)cc32)cc1`, half-maximal inhibition (IC50) was put at 2.9 µM.
For `O=C1/C(=C/c2ccccn2)CCc2ccccc21` the value was 17 µM.
In turn, `O=C(N=C(S)Nc1cc([N+](=O)[O-])ccc1O)c1ccc(Cl)cc1Cl` registered an IC50 of 10 µM.
For `Cn1cc(C(=O)C(C)(C)N)c2ccccc21` the value was 46.2 µM; for `O=C1Nc2ccc([N+](=O)[O-])cc2C1=O` [5-NITROISATIN], 5.9 µM.
`O=c1cc(-c2ccc(O)cc2)oc2cc(O)cc(O)c12` [APIGENIN] came in with an IC50 of 7 µM.
With `CCN(CC)CCCC(C)Nc1ccnc2cc(Cl)ccc12` (stereo unspecified) [CHLOROQUINE] the figure was 150 µM; with `O=c1c(-c2ccc(O)cc2)coc2cc(O)cc(O)c12` [GENISTEIN], 93 µM; with `CN(C)CCCn1cc(C2=C(c3c[nH]c4ccccc34)C(=O)NC2=O)c2ccccc21` [GF-109203], 24 µM.
With `OC(c1cc(C(F)(F)F)nc2c(C(F)(F)F)cccc12)C1CCCCN1` (stereo unspecified) [MEFLOQUINE] the figure was 12 µM; with `O=c1c(O)c(-c2cc(O)c(O)c(O)c2)oc2cc(O)cc(O)c12` [MYRICETIN], 157 µM; with `Cn1cnc2c(NCc3ccccc3)nc(NCCO)nc21` [OLOMOUCINE], 1100 µM.
